Assay results reported in ChEMBL document CHEMBL1772965, “Analogues and derivatives of oncrasin-1, a novel inhibitor of the C-terminal domain of RNA polymerase II and their antitumor activities” (J Med Chem, 2011).
Calls of active or inactive are those of the source. No cut-off for these calls is given here.

What was measured:
[1] = Cytotoxicity against mutant K-ras-transformed human T29Kt1 cells assessed as cell viability after 3 days by sulforhodamine B assay; type: functional, cell-based; conditions: T29Kt1, 72 h
How it was run: (§1)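 Monolayer cultures were grown in RPMI-1640 or DMEM with 10% heat-inactivated fetal calf serum and penicillin/streptomycin, at 37°C and 5% CO2. Cells were exposed for 3 days to compound from 10−4.5 M (31.6 μM) down to 10−8 M (10 nM), with 1% DMSO as the control. Viability was read by sulforhodamine B. IC50 was the dose halving surviving cells versus control, run in quadruplicate and repeated at least three times.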

[2] = Cytotoxicity against human T29 cells assessed as cell viability after 3 days by sulforhodamine B assay; type: cell-based; conditions: T29, 72 h; how it was run: as §1
[3] = tested on: NCI-H460; experiment: Cytotoxicity against human H460 cells assessed as cell viability after 3 days by sulforhodamine B assay; type: functional, cell-based; conditions: NCI-H460, 72 h; how it was run: as §1
[4] = Stability of compound at pH 4; type: physicochemical; conditions: buffer
[5] = Stability of compound at pH 6; type: physicochemical; conditions: buffer
[6] = Stability of compound at pH 7.4; type: physicochemical; conditions: buffer
[7] = Stability of compound at pH 9; type: physicochemical; conditions: buffer
[8] = Stability of compound at pH 2; type: physicochemical; conditions: buffer
[9] = tested on: NCI-H157; experiment: Antitumor activity against human NCI-H157 cells assessed as cell viability after 3 days by sulforhodamine B assay; type: functional, cell-based; conditions: NCI-H157, 72 h; how it was run: as §1
[10] = tested on: NCI-H460; experiment: Antitumor activity against human H460 cells assessed as cell viability after 3 days by sulforhodamine B assay; type: functional, cell-based; conditions: for IC50: NCI-H460, 72 h; how it was run: as §1
[11] = (§2) Antitumor activity against human H1299 cells assessed as cell viability after 3 days by sulforhodamine B assay; type: functional, cell-based; conditions: NCI-H1299, 72 h; how it was run: as §1
[12] = (§3) Antitumor activity against human NCI-H322 cells assessed as cell viability after 3 days by sulforhodamine B assay; type: functional, cell-based; conditions: NCI-H322, 72 h; how it was run: as §1
[13] = tested on: NCI-H157; experiment: Inhibition of RNA pol2 CTD phosphorylation in human NCI-H157 cells at 1 uM after 12 hrs by Western blot analysis; type: cell-based
How it was run: (§4)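 Cells were treated with 1 μM compound for 12 h and then analysed by Western blot. Phospho-CTD was detected with the H5 antibody (diluted 1:1000), and β-actin (1:1000) served as the loading reference.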

[14] = tested on: H460; experiment: Inhibition of RNA pol2 CTD phosphorylation in human H460 cells at 1 uM after 12 hrs by Western blot analysis; type: cell-based; how it was run: as §4
[15] = tested on: H1299; experiment: Inhibition of RNA pol2 CTD phosphorylation in human H1299 cells at 1 uM after 12 hrs by Western blot analysis; type: cell-based; how it was run: as §4
[16] = tested on: NCI-H322; experiment: Inhibition of RNA pol2 CTD phosphorylation in human NCI-H322 cells at 1 uM after 12 hrs by Western blot analysis; type: cell-based; how it was run: as §4
[17] = tested on: NCI-H1299; experiment: as §2; type: functional, cell-based; how it was run: as §1
[18] = tested on: NCI-H322; experiment: as §3; type: functional, cell-based; how it was run: as §1

SMILES | IC50 [1] [µM] | IC50 [2] [µM] | IC50 [3] [µM] | Stability [4] | Stability [5] | Stability [6] | Stability [7] | Stability [8] | IC50 [9] [µM] | IC50 [10] [µM] | IC50 [11] [µM] | IC50 [12] [µM] | inhibition [13] | inhibition [14] | inhibition [15] | inhibition [16] | Activity [10] | Activity [17] | Activity [18]
OCc1cn(Cc2cccc(F)c2)c2ccc(Cl)cc12 | 0.16 | 10 | 0.07 | Stable | Stable | Stable | Stable | Unstable | ≤ 0.2 | ≤ 0.2 | ≥ 13 | ≥ 13 | Active | Active | inactive | inactive |  |  | 
OCc1cn(Cc2cccc(Br)c2)c2ccccc12 | 0.032 | > 31.6 | 0.028 | Stable | Stable | Stable | Stable | Unstable |  |  |  |  |  |  |  |  |  |  | 
COc1ccc2c(c1)c(CO)cn2Cc1ccc(Cl)cc1 | 12.5 | > 31.6 | 1.51 | Stable | Stable | Stable | Stable | Unstable |  |  |  |  |  |  |  |  |  |  | 
OCc1cn(Cc2ccc(Cl)cc2)c2ccc(Cl)cc12 | 13 | > 31.6 | 5.75 | Stable | Stable | Stable | Stable | Unstable |  |  |  |  |  |  |  |  |  |  | 
OCc1cn(Cc2cccc(Cl)c2)c2ccccc12 | 0.16 | > 31.6 | 0.019 | Stable | Stable | Stable | Stable | Unstable | ≤ 0.2 | ≤ 0.2 |  |  | Dose-dependent effect | Active | inactive | inactive | Dose-dependent effect | Dose-dependent effect | Dose-dependent effect
Cn1cc(CO)c2cc(F)ccc21 | 13.8 | > 31.6 | 16.9 | Stable | Stable | Stable | Stable | Unstable |  |  |  |  |  |  |  |  |  |  | 
OCc1cn(Cc2ccc(Cl)c(Cl)c2)c2ccccc12 | 0.31 | > 31.6 | 0.031 | Stable | Stable | Stable | Stable | Unstable |  |  |  |  |  |  |  |  |  |  | 
OCc1cn(Cc2ccc(Cl)cc2)c2ccccc12 | 0.079 | > 31.6 | 0.016 | Stable | Stable | Stable | Stable | Unstable | ≤ 0.2 | ≤ 0.2 |  |  | Dose-dependent effect | Active | inactive | inactive | Dose-dependent effect | Dose-dependent effect | Dose-dependent effect
OCc1cn(Cc2ccc(F)cc2)c2ccccc12 | 0.03 | 17 | 0.118 | Stable | Stable | Stable | Stable | Unstable |  |  |  |  |  |  |  |  |  |  | 
OCc1cn(Cc2ccc(Cl)cc2Cl)c2ccccc12 | 1.58 | > 31.6 | 0.079 | Stable | Stable | Stable | Stable | Unstable |  |  |  |  |  |  |  |  |  |  | 
O=[N+]([O-])c1ccc(Cn2cc(CO)c3ccccc32)cc1 | 0.15 | > 31.6 | 0.079 | Stable | Stable | Stable | Stable | Unstable |  |  |  |  |  |  |  |  |  |  | 
Cc1ccc(Cn2cc(CO)c3cc(F)ccc32)cc1 | 0.03 | 11.7 | 0.01 | Stable | Stable | Stable | Stable | Unstable |  |  |  |  |  |  |  |  |  |  | 
OCc1cn(Cc2cccc(F)c2)c2ccccc12 | 0.02 | > 31.6 | 0.04 | Stable | Stable | Stable | Stable | Unstable |  |  |  |  |  |  |  |  |  |  | 
COc1ccc(Cn2cc(CO)c3ccccc32)cc1 | 0.063 | > 31.6 | 0.079 | Stable | Stable | Stable | Stable | Unstable |  |  |  |  |  |  |  |  |  |  | 
OCc1cn(Cc2ccccc2)c2ccccc12 | 0.03 | 14.5 | 0.112 | Stable | Stable | Stable | Stable | Unstable |  |  |  |  |  |  |  |  |  |  | 
OCc1cn(Cc2cccc(C(F)(F)F)c2)c2ccccc12 | 0.56 | > 31.6 | 0.039 | Stable | Stable | Stable | Stable | Unstable |  |  |  |  |  |  |  |  |  |  | 
OCc1cn(Cc2ccc(Br)c(Br)c2)c2ccccc12 | 0.1 | > 31.6 | 0.05 | Stable | Stable | Stable | Stable | Unstable |  |  |  |  |  |  |  |  |  |  | 
